The source of these data is PubChem BioAssay.

Calls of active or inactive are those of the source.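 Rule for the calls, unless noted: active = duplicate-averaged activation above buffer control mean plus 5 SD of those controls; inactive = the rest.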

Experiment [1] is described as follows: nonspecific flux increase, KCNQ1-free cells – parental CHO cells, counter-screen for KCNQ1 potentiator project (AID 493006). The note with it: parental CHO-K1 cells, FluxOR thallium flux, at 10 µM; active compounds read high. Summed up:
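Assay system: Untransfected host CHO-K1 cells with FluxOR thallium dye | Probe or stimulus: Potassium/thallium depolarization pulse | Schedule: Overnight 37 °C plating, 90 min RT dye, 20 min compound | Detection: Kinetic thallium-flux fluorescence | Read-out: Max-minus-min fluorescence over baseline, percent of buffer-to-R-L3 span | Benchmarks: Low control buffer, high control R-L3 activator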

Experiment [2] concerns the target Potassium voltage-gated channel subfamily KQT member 1 (Homo sapiens) (UniProt P51787). Briefly: enhancement of KCNQ1 channel thallium flux – FluxOR thallium flux, CHO cells, duplicates, confirmation (AID 493007;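 active = potentiation averaged over duplicate wells exceeding buffer-only control mean by more than 3 SD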;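 for outcome: cells depolarized by a potassium plus thallium sulfate stimulus after compound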). The note with it: KCNQ1 cell line, FluxOR thallium flux fluorescence, at 10 µM; active compounds read high, % of reference activator effect, buffer zero. Summed up: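 Material: KCNQ1-expressing CHO cell line; Incubation: FluxOR dye loading 90 min, compound exposure 20 min, room temperature; Detection: FluxOR Tl+ flux fluorescence, 10 s baseline plus 110 s recording; Read-out: percent activation between buffer and R-L3 responses; Control set: buffer-only wells as 0% and R-L3 activator as 100%; Replication: duplicate wells per compound.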

Experiment [3] addresses Potassium voltage-gated channel subfamily KQT member 2 (Rattus norvegicus) (UniProt O88943). Nature of the experiment: KCNQ2 thallium flux enhancement – KCNQ2-CHO-K1 cells, selectivity assay for KCNQ1 potentiator project (AID 493009;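 active = mean duplicate potentiation above the buffer control mean plus 5 SD of buffer wells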;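 note: assay conditions were tuned for KCNQ1 rather than KCNQ2 modulators; signal is max minus min fluorescence divided by baseline after thallium stimulus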). Conditions: FluxOR thallium flux fluorescence, at 10 µM; active compounds read high, scaled: buffer 0, activator control 100.
Experiment [4] addresses Potassium voltage-gated channel subfamily KQT member 1 (Homo sapiens) (UniProt P51787). Briefly: KCNQ1 activators by electrophysiology – IonWorks patch clamp, KCNQ1-CHO cells, orthogonal assay for KCNQ1 potentiator project, confirmation (AID 493184;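 active = current rise at least 3 SD above the untreated control mean in each of two repeat wells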). The note with it: automated patch clamp current, at 10 µM; active compounds read high. The procedure, abridged:
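assay system = KCNQ1-expressing CHO cells | medium = external bath solution at pH 7.4 | probe or stimulus = 2,000 ms depolarization, -90 to +40 mV | compound dosing = 10 µM final, single point | measured by = automated voltage clamp, amphotericin B perforated patch | measure = percent current increase versus pre-compound level | replication = duplicates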

Chain of Potassium voltage-gated channel subfamily KQT member 2 (Rattus norvegicus) (O88943 whole entry, looked up): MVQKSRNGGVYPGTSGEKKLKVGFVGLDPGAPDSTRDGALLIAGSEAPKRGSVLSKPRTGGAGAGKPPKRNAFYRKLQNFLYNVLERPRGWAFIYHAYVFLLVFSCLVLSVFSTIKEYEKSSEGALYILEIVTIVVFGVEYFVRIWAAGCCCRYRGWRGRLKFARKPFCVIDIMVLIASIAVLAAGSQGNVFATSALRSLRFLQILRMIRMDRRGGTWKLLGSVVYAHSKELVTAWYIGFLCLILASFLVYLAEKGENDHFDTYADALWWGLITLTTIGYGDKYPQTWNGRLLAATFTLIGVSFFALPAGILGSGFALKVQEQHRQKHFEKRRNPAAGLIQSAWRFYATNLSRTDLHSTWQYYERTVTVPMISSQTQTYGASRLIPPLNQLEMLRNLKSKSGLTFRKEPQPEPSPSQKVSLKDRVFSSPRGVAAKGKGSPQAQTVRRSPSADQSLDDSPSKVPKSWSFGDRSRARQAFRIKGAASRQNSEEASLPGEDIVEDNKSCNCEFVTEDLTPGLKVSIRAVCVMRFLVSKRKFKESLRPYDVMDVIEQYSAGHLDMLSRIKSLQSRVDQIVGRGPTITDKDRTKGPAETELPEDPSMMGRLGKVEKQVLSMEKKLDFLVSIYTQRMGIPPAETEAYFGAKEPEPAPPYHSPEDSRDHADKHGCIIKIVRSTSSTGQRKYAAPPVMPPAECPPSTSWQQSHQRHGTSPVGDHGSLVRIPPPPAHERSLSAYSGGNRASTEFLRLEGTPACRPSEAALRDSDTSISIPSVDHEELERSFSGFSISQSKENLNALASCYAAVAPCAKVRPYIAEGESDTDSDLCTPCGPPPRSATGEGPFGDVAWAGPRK
Chain of Potassium voltage-gated channel subfamily KQT member 1 (Homo sapiens) (P51787 whole entry, looked up): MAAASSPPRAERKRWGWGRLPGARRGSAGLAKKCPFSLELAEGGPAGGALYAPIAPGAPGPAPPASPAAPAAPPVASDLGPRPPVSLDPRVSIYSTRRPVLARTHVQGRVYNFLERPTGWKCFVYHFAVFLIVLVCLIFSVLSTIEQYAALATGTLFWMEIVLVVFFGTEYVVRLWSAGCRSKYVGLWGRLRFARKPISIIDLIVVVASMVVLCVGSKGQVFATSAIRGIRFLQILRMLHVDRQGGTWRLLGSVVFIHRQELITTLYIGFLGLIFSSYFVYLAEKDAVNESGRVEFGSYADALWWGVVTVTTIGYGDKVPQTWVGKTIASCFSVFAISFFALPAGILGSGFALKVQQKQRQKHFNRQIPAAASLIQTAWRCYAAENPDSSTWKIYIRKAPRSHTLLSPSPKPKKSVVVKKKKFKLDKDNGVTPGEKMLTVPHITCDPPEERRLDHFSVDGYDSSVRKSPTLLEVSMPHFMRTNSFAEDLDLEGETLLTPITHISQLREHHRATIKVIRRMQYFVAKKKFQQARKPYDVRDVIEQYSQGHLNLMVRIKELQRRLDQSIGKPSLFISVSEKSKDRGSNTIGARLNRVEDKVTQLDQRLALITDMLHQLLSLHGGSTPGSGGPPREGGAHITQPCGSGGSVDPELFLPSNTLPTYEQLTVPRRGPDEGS

As for `CCOC(=O)Cc1csc(NC(=S)NC(=O)c2ccccc2C)n1`, the activation in experiment [1] was 201% (active). In addition, the potentiation in experiment [2] was 45.5% (active); in experiment [3] it was 200% (active). For the same molecule, the result in experiment [4] was inactive.
Take `CCOC(=O)c1sc(NN=C(C(=O)OC)C(=O)OC)c(C(=O)OCC)c1C`: the activation in experiment [1] is 185% (active). The potentiation in experiment [2] was 74.5% (active); in experiment [3] it was 208% (active). Further, the result in experiment [4] was inactive.
For `CC(OC(=O)CCCNC(=O)c1ccc(Cl)cc1)C(=O)N(C)Cc1ccccc1` (stereo not given), the outcome in experiment [1], in experiment [2], in experiment [3] and in experiment [4] was inactive.
As for `O=C(NC(=S)N1CCc2ccccc21)c1ccccc1Cl`, the activation in experiment [1] was 443% (active). For the same molecule, the potentiation in experiment [2] was 130% (active); in experiment [3], 416% (active). In addition, the result in experiment [4] was inactive.
On to `CCC(=O)Nc1cc(-c2nn3c(C)nnc3s2)ccc1C`, for which the result in experiment [1], in experiment [2], in experiment [3] and in experiment [4] was inactive.
With `O=C(CCc1ccccc1)Nc1nccs1`, the outcome in experiment [1], in experiment [2], in experiment [3] and in experiment [4] was inactive.
Regarding `CC(C)(C)C(=O)NC(=S)NNC(=O)c1ccc(Cl)cc1Cl`, the result in experiment [1] and in experiment [4] was inactive. Besides, the potentiation in experiment [2] is 52% (active); in experiment [3], 171% (active).
For `CN(C(=O)c1ccco1)c1nnc(-c2ccc(F)cc2)s1`, the result in experiment [1], in experiment [2], in experiment [3] and in experiment [4] was inactive.
On to `COc1ccc2nc(/N=C/c3c(C)[nH]n(-c4ccc(C)cc4)c3=O)sc2c1`, for which the activation in experiment [1] was 340% (active). Moreover, the potentiation in experiment [2] is 273% (active); in experiment [3], 518% (active). Besides, in experiment [4], the outcome was inactive.
In the case of `CNC(=S)Nc1sc2c(c1C(=O)OC)CCC2`, in experiment [1], the activation is 252% (active). Besides, the potentiation in experiment [2] is 89.5% (active); in experiment [3], 287% (active). In addition, the outcome in experiment [4] was inactive.
Take `O=[N+]([O-])c1cc(C(F)(F)F)ccc1Oc1cccnc1[N+](=O)[O-]`: the result in experiment [1], in experiment [2], in experiment [3] and in experiment [4] was inactive.
Regarding `CCC(C)NC(=O)c1cc(Cl)c(NC(=O)C2=C(C)OCCS2)cc1OC` (stereo not given), the result in experiment [1], in experiment [2], in experiment [3] and in experiment [4] was inactive.
In the case of `Cc1ccc(C)c(NC(=S)NC(=O)c2cncc(Br)c2)c1`, the result in experiment [1], in experiment [3] and in experiment [4] was inactive. The potentiation in experiment [2] is 18.5% (active).
`CC(C)(C)C1(O)CC(C(F)(F)F)=NN1C(=O)Cc1ccc([N+](=O)[O-])cc1` (stereo not given): the result in experiment [1], in experiment [2], in experiment [3] and in experiment [4] was inactive.
With `Cc1ccc2c(c1)c(C)c(C)n2CC(O)CN1CCCCC1C` (stereo not given), the outcome in experiment [1], in experiment [2], in experiment [3] and in experiment [4] was inactive.
For `NC(=O)c1nsc(C(=O)N(CC(=O)NC2CCCCC2)c2ccc(Cl)cc2)c1N`, the result in experiment [1], in experiment [2], in experiment [3] and in experiment [4] was inactive.
Take `O=C(COC(=O)c1cc(NS(=O)(=O)c2cccs2)ccc1O)Nc1cc(Cl)ccc1Cl`: the result in experiment [1], in experiment [2], in experiment [3] and in experiment [4] was inactive.
Turning to `O=C(Nc1nc2c(F)cc(F)cc2s1)C1COc2ccccc2O1` (stereo not given), the activation in experiment [1] was 142% (active). For the same molecule, the potentiation in experiment [2] was 68.5% (active); in experiment [3], 194% (active). The outcome in experiment [4] was inactive.
For the molecule `COc1ccc(C(=O)NNC(=O)C(=O)NC2CCCCC2)cc1`, the outcome in experiment [1] and in experiment [4] was inactive. For the same molecule, the potentiation in experiment [2] is 22% (active); in experiment [3], 168% (active).
On to `Cc1ccc(C)c(N(CC(=O)NC2CCCC2)C(=O)CCC(=O)Nc2nccs2)c1`, for which the result in experiment [1], in experiment [2], in experiment [3] and in experiment [4] was inactive.
On to `COc1ccc(C2C(C(=O)c3ccccc3)=C(C)Nc3nc4ccccc4n32)cc1OC` (stereo not given), for which the outcome in experiment [1], in experiment [2], in experiment [3] and in experiment [4] was inactive.
For the molecule `Cn1c(=O)c2nc3ccccc3nc2n(C)c1=O`, the activation in experiment [1] was 168% (active). Also, the potentiation was 30.5% (active) in experiment [2] and 184% (active) in experiment [3]. Moreover, in experiment [4], the outcome was inactive.
Regarding `COc1cccc(C(=O)NC(=S)Nc2ccc3c4c(cccc24)CC3)c1`, the result in experiment [1], in experiment [3] and in experiment [4] was inactive. In experiment [2], the potentiation was 25.5% (active).
`COc1cccc2sc(N(CCCN(C)C)C(=O)CCS(=O)(=O)c3ccccc3)nc12`: the outcome in experiment [1], in experiment [2], in experiment [3] and in experiment [4] was inactive.
For the molecule `Cn1ccnc1SCC(=O)NC1CC1`, the outcome in experiment [1], in experiment [2], in experiment [3] and in experiment [4] was inactive.
`COc1cc(CN2CCN(c3cccc(Cl)c3)CC2)cc(OC)c1OC`: the outcome in experiment [1], in experiment [2], in experiment [3] and in experiment [4] was inactive.
On to `Cc1onc(-c2ccccc2Cl)c1C(=O)Nc1ccccc1O`, for which the result in experiment [1], in experiment [2], in experiment [3] and in experiment [4] was inactive.
Take `Cc1ccc(OCCN2C(=O)c3ccccc3C2=O)c([N+](=O)[O-])c1`: the outcome in experiment [1], in experiment [2], in experiment [3] and in experiment [4] was inactive.
In the case of `Cc1nn(-c2ccccc2)c(Cl)c1/C=C1\SC(=S)NC1=O`, the activation in experiment [1] is 614% (active). Further, the potentiation is 295% (active) in experiment [2] and 704% (active) in experiment [3]. In addition, in experiment [4], the result was inactive.
In the case of `CC(C)n1c(O)c(N=NC(=O)C2COc3ccccc3O2)c2ccccc21` (stereo not given), in experiment [1], the activation was 234% (active). Also, the potentiation in experiment [2] was 66.5% (active); in experiment [3] it was 208% (active). Further, the result in experiment [4] was inactive.
